Drawing on ChEMBL document CHEMBL4477241, “Structure-Activity Relationship Studies for Enhancer of Zeste Homologue 2 (EZH2) and Enhancer of Zeste Homologue 1 (EZH1) Inhibitors” (J Med Chem, 2016), this text covers IC50 for 15 compounds.

Assay [1] deals with Histone-lysine N-methyltransferase EZH2 (Homo sapiens, UniProt O75530+Q15022+Q15910). Description: Inhibition of EZH2 histone methyltransferase activity of EZH2/EED/SUZ12 protein complex (unknown origin) using histone H3 peptide as substrate (21 to 44 residues) in presence of [3H]-S-adenosylmethionine after 2 hrs by scintillation proximity assay. A digest of the protocol:
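20 nM EZH2 trimeric complex with 2 μM 3H-SAM and 1 μM biotinylated H3(21–44) in 20 mM Tris-HCl pH 8, 5 mM DTT, 0.01% Triton X-100. Incubated 1 h at 23 °C, quenched with guanidine hydrochloride, then 2 h streptavidin flash-plate capture. Activity scaled between no-compound and no-enzyme counts.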
On the technique in general: In a scintillation proximity assay essentially only radioactivity close to the scintillant gives light.

Assay [2] addresses T1, Histone-lysine N-methyltransferase EZH1 (Homo sapiens, UniProt Q92800).
T1 sequence (Q92800 whole entry): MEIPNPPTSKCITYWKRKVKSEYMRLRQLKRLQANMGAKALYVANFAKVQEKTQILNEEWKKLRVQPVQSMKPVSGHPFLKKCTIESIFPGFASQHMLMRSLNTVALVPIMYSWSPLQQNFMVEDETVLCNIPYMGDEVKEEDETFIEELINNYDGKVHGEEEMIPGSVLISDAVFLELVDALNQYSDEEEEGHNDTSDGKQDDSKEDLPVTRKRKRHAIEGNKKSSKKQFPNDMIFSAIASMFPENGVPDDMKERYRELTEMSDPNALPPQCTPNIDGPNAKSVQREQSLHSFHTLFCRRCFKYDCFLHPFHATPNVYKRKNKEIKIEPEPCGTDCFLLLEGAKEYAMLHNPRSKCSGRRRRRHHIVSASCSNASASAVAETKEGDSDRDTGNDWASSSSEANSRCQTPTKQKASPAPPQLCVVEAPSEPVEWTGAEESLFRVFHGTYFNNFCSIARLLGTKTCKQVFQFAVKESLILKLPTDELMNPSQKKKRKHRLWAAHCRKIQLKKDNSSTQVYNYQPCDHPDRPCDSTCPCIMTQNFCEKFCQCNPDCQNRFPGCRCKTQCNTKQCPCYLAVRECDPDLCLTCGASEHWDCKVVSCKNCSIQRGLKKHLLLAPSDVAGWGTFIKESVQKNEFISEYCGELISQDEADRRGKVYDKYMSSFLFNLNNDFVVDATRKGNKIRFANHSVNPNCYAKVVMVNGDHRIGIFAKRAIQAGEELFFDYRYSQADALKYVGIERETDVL
The assay is described as follows: Inhibition of EZH1 histone methyltransferase activity of EZH1/EED/SUZ12/RBBP4/AEBP2 protein complex (unknown origin) using histone H3 peptide as substrate (21 to 44 residues) in presence of [3H]-S-adenosylmethionine after 2 hrs by scintillation proximity assay. A digest of the protocol:
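10 nM EZH1 pentameric complex with 4 μM 3H-SAM and 1 μM biotinylated H3(21–44) in 20 mM Tris-HCl pH 8, 5 mM DTT, 0.01% Triton X-100. Reaction run 1 h at 23 °C, stopped with guanidine hydrochloride, then captured 2 h on a streptavidin flash plate. Counts normalized to no-compound (100%) and no-enzyme (0%) controls.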

Chain of Histone-lysine N-methyltransferase EZH2 (Q15910 whole entry, the tested form may be a part, one chain of several): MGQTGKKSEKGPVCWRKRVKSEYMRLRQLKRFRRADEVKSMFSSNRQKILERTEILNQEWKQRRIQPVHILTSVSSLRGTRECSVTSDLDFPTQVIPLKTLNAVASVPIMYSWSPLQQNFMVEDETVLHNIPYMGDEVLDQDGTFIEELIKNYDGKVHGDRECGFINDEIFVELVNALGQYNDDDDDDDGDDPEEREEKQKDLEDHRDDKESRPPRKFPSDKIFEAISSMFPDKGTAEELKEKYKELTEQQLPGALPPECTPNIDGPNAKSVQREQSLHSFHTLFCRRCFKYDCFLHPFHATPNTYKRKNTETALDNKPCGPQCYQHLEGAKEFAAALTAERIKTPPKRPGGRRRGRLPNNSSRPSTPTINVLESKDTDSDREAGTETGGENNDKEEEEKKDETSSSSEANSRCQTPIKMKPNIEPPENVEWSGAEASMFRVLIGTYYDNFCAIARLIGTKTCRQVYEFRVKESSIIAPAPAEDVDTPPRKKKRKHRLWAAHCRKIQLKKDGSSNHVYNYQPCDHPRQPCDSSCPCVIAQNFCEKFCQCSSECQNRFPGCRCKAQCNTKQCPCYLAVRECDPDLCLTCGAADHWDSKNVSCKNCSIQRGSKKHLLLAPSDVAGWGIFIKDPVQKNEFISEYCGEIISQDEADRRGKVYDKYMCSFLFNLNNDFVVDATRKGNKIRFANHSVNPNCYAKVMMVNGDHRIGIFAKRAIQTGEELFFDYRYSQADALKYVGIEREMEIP

For `CCCc1cc(C)[nH]c(=O)c1CNC(=O)c1cc(-c2ccc(C(F)(F)F)cn2)cc2c1cnn2C(C)C`, the IC50 in assay [1] was 64 nM; in assay [2], more than 5000 nM.

Regarding `CCCc1cc(C)[nH]c(=O)c1CNC(=O)c1cc(N2CCCNCC2)cc2c1cnn2C(C)C`, the half-inhibitory concentration (IC50) in assay [1] is 42 nM; in assay [2] it was more than 2500 nM.

For the compound `CCCc1cc(C)[nH]c(=O)c1CNC(=O)c1cc(NC2CCNCC2)cc2c1cnn2C(C)C`, the figures for the IC50 in assay [1] and in assay [2] were 26 nM and more than 1250 nM, respectively.

As to `CCCc1cc(C)[nH]c(=O)c1CNC(=O)c1cc(-c2ccccc2)cc2c1cnn2C(C)C`, the IC50 in assay [1] is 41 nM; in assay [2] it was more than 1250 nM.

For `CCCc1cc(C)[nH]c(=O)c1CNC(=O)c1cc(-c2ccccn2)cc2c1cnn2C(C)C`, the IC50 in assay [1] was 24 nM; in assay [2], 681 nM.

For `CCc1cc(C)[nH]c(=O)c1CNC(=O)c1cc(-c2ccc(N3CCN(C(C)C)CC3)nc2)cc2c1cnn2C(C)C`, the figures for the IC50 in assay [1] and in assay [2] were 12 nM and 810 nM, respectively.

As to `CCCCc1cc(C)[nH]c(=O)c1CNC(=O)c1cc(-c2ccc(N3CCN(C(C)C)CC3)nc2)cc2c1cnn2C(C)C`, the IC50 in assay [1] is less than 10 nM; in assay [2] it was 160 nM.

Take `CCCc1cc(C)[nH]c(=O)c1CNC(=O)c1cc(-c2ccc(F)cc2)cc2c1cnn2C(C)C`: the IC50 was 48 nM in assay [1] and more than 1250 nM in assay [2].

Take `CCCc1cc(C)[nH]c(=O)c1CNC(=O)c1cc(-c2ccc(N3CCN(CC)CC3)nc2)cc2c1cnn2C(C)C`: the half-inhibitory concentration (IC50) in assay [1] is less than 10 nM; in assay [2], 88 nM.

Take `CCCc1cc(C)[nH]c(=O)c1CNC(=O)c1cc(-c2ccc(C(F)(F)F)cc2)cc2c1cnn2C(C)C`: the IC50 in assay [1] is 66 nM; in assay [2], more than 1250 nM.

For `CCCc1cc(C)[nH]c(=O)c1CNC(=O)c1cc(C2CCNCC2)cc2c1cnn2C(C)C`, the figures for the IC50 in assay [1] and in assay [2] were 11 nM and 613 nM, respectively.

For the compound `CCCc1cc(C)[nH]c(=O)c1CNC(=O)c1cc(N2CCNCC2)cc2c1cnn2C(C)C`, the IC50 in assay [1] stood at 17 nM; in assay [2], 880 nM.

Turning to `CCCc1cc(C)[nH]c(=O)c1CNC(=O)c1cc(Br)cc2c1cnn2C(C)C`, the results for the IC50 in assay [1] and in assay [2] were 35 nM and more than 5000 nM, respectively.

For the compound `CCCc1cc(C)[nH]c(=O)c1CNC(=O)c1cc(-c2ccc(F)cn2)cc2c1cnn2C(C)C`, the IC50 in assay [1] amounted to 22 nM; in assay [2], 773 nM.

Turning to `CCCc1cc(C)[nH]c(=O)c1CNC(=O)c1cc(-c2ccc(N3CCNCC3)nc2)cc2c1cnn2C(C)C`, the IC50 in assay [1] is less than 10 nM; in assay [2] it was 60 nM.

As usually defined, the IC50 is the concentration needed to halve the response being measured.
